Experimental findings from ChEMBL document CHEMBL3352165 (Eur J Med Chem, 2014) are described below.

Assay [1] in a line: Antitumor activity against human Calu3 cells xenografted in BALB/cA mouse assessed as tumor growth inhibition at 100 mg/kg, po. It is filed as functional. The settings on record: Calu-3, read-out: TGI. An outline of the steps: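 Female BALB/cA nude mice, 6–7 weeks old, implanted s.c. on midright side with 2×10^6 Calu-3 cells in 0.2 ml PBS. Grouped at 60–150 mm³ tumour volume (6 per treated group, 12 vehicle). Oral dosing in 0.5% CMC with 0.1% Tween-80. Caliper volume = L×W²×0.5; inhibition = (1 − T/C)×100% on relative tumour volume; weight tracked for 21 d.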

Assay [2] has as its system BT-474. Description: Induction of apoptosis in human BT474 cells at 10 uM incubated for 12 hrs by propidium iodide staining based flow cytometry (reference value: 1%). It is filed as functional.
Assay [3] addresses Receptor tyrosine-protein kinase erbB-2 (Homo sapiens, UniProt P04626). The conditions noted are these: BT-474, 0.001 to 1 uM.
Assay [4] concerns BT-474. Nature of the assay: Cytotoxicity against human BT474 cells assessed as inhibition of cell growth after 72 hrs by sulforhodamine B assay. The assay is classed as functional, cell-based. The settings on record: BT-474, 72 h. An outline of the steps:
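Cells grown in RPMI-1640 with 5% FBS and plated at 5.0×10^4/ml. Next day exposed to 0.5–5000 ng/ml for 3 days. Survival read by sulforhodamine B staining. IC50 taken from growth curves; mean of at least three determinations.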

Chain of Receptor tyrosine-protein kinase erbB-2 (P04626 whole entry): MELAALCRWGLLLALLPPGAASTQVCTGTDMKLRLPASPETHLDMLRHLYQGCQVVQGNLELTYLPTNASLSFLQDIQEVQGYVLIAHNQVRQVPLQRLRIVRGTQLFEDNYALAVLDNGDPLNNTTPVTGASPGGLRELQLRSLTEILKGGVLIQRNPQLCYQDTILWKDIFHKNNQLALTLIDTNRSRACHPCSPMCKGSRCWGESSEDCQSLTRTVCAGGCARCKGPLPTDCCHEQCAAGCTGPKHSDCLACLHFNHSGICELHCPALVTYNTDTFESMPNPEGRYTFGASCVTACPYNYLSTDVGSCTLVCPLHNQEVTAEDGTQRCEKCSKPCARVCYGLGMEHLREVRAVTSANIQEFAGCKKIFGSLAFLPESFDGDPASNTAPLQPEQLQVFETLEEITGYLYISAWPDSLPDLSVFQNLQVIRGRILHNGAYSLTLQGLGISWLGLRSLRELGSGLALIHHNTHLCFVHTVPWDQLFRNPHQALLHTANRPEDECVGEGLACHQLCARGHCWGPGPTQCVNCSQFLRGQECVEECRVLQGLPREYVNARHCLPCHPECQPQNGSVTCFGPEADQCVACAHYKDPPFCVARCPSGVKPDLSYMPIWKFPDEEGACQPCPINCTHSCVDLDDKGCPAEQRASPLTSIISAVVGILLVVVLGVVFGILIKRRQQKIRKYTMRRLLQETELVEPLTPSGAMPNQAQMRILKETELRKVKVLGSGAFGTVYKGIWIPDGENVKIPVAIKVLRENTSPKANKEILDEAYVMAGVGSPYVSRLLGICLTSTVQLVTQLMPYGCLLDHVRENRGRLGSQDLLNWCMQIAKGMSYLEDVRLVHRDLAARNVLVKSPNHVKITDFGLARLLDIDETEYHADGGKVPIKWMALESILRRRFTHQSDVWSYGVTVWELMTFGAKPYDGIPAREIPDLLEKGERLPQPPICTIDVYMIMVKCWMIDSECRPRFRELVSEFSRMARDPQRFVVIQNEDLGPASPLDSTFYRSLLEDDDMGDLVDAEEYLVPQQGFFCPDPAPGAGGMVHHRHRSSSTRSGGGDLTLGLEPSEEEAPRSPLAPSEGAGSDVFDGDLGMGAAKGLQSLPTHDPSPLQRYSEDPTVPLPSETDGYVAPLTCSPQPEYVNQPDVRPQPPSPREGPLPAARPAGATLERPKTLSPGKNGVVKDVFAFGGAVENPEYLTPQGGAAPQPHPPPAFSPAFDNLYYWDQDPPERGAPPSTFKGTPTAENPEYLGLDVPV

As to `CN(C)[C@H](CS(C)(=O)=O)c1ccc(-c2ccc3ncnc(Nc4ccc(OCc5cccc(F)c5)c(Cl)c4)c3c2)o1`, the inhibition in vivo at 100 mg/kg in assay [1] turned out to be 68%. Moreover, the Activity in the assay on BT-474 [2] is 11%. Also, in assay [3], the inhibition result was “Dose-dependent effect”. Moreover, the IC50 in the assay on BT-474 [4] is 28.8 nM.
